Measurements published in ChEMBL document CHEMBL3875213, “Quinolines: Microwave-assisted synthesis and their antifungal, anticancer and radical scavenger properties” (Bioorg Med Chem, 2017).
In brackets after ≈: the same amount, converted by molar mass. Activity calls are given as the source filed them. The calls are words filed in the database; no cut-off is given here.

Columns and labels:
[1] = Antiproliferative activity against human Hep2C cells after 24 hrs by MTT assay; format: functional, cell-based
How it was run: (§1)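 Cells grown in medium with 10% foetal bovine serum and 1% L-glutamine at 37 °C, 5% CO2, seeded at 1 x 10^5 cells/well. Exposed to compound at 1.0-1,000 µg/mL for 24 h. MTT added, absorbance read at 540 nm 3 h later. IC50 obtained by non-linear regression of viability data.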

[2] = Antioxidant activity assessed as DPPH radical scavenging activity incubated for 30 mins under dark condition; format: functional
How it was run: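 DPPH (100 µM) in ethanolic medium, stirred 30 min in the dark, absorbance at 517 nm. Compound varied from 0 to 160 µg/mL to find the concentration scavenging 50% of radicals. Three independent experiments, each in triplicate.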

[3] = Antioxidant activity assessed as fluorescent light-induced superoxide anion scavenging activity incubated for 10 mins by nitroblue tetrazolium dye based assay; format: functional
How it was run: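 Riboflavin/light superoxide system: 50 mM phosphate pH 7.8, 13 mM L-methionine, 75 µM NBT, 100 µM EDTA, 2 µM riboflavin, compound 0-200 µg/mL. Fluorescent light for 10 min at 25 °C, dark controls, scavenging measured at 575 nm. Resveratrol as reference.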

[4] = test system: Candida albicans; experiment: Growth inhibition of Candida albicans ATCC 10231 at 3.9 ug/ml incubated for 48 hrs under dark condition by broth microdilution assay relative to amphotericin B; format: functional; settings: ATCC 10231, 48 h, read-out: GI
How it was run: (§2)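 Yeast broth microdilution (CLSI M27-A3), RPMI-1640, inoculum 1-5 x 10^3 CFU/mL, DMSO ≤1%, 48 h at 30 °C in a moist, dark chamber. […]. Triplicate; amphotericin B as positive control.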

[5] = test system: Candida albicans; experiment: Growth inhibition of Candida albicans ATCC 10231 at 125 ug/ml incubated for 48 hrs under dark condition by broth microdilution assay relative to amphotericin B; format: functional; settings: ATCC 10231, 48 h, read-out: GI; how it was run: as §2
[6] = test system: Candida albicans; experiment: Growth inhibition of Candida albicans ATCC 10231 at 7.81 ug/ml incubated for 48 hrs under dark condition by broth microdilution assay relative to amphotericin B; format: functional; settings: ATCC 10231, 48 h, read-out: GI; how it was run: as §2
[7] = test system: Candida albicans; experiment: Growth inhibition of Candida albicans ATCC 10231 at 31.25 ug/ml incubated for 48 hrs under dark condition by broth microdilution assay relative to amphotericin B; format: functional; settings: ATCC 10231, 48 h, read-out: GI; how it was run: as §2
[8] = Antioxidant activity assessed as fluorescent light-induced superoxide anion scavenging activity at 160 uM incubated for 10 mins by nitroblue tetrazolium dye based assay; format: functional
How it was run: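 Superoxide generated photochemically in 50 mM phosphate buffer pH 7.8 with 13 mM L-methionine, 75 µM nitroblue tetrazolium, 100 µM EDTA and 2 µM riboflavin. Compound at 160 µM. 10 min at 25 °C under fluorescent light; dark controls. Read at 575 nm. Resveratrol as positive control; three independent experiments in triplicate.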

[9] = test system: Candida albicans; experiment: Growth inhibition of Candida albicans ATCC 10231 at 15.62 ug/ml incubated for 48 hrs under dark condition by broth microdilution assay relative to amphotericin B; format: functional; settings: ATCC 10231, 48 h, read-out: GI; how it was run: as §2
[10] = Antioxidant activity assessed as DPPH radical scavenging activity at 160 uM incubated for 30 mins under dark condition; format: functional
How it was run: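 Compound at 160 µM incubated with 100 µM DPPH in ethanolic medium, stirred in the dark for 30 min, read at 517 nm. Resveratrol as positive control. Three independent experiments, each in triplicate.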

[11] = test system: Candida albicans; experiment: Growth inhibition of Candida albicans ATCC 10231 at 62.5 ug/ml incubated for 48 hrs under dark condition by broth microdilution assay relative to amphotericin B; format: functional; settings: ATCC 10231, 48 h, read-out: GI; how it was run: as §2
[12] = test system: Candida albicans; experiment: Growth inhibition of Candida albicans ATCC 10231 at 250 ug/ml incubated for 48 hrs under dark condition by broth microdilution assay relative to amphotericin B; format: functional; settings: ATCC 10231, 48 h, read-out: GI; how it was run: as §2
[13] = Potency index, ratio of resveratrol SC50 to compound SC50 for fluorescent light-induced superoxide anion scavenging activity
[14] = test system: Candida albicans; experiment: Antifungal activity against Candida albicans ATCC 10231 incubated for 48 hrs under dark condition by broth microdilution assay; format: functional; settings: ATCC 10231, 48 h
How it was run: (§3)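 Broth microdilution per CLSI M27-A3 in RPMI-1640. Inocula adjusted to 1-5 x 10^3 CFU/mL. Stocks in DMSO (≤1%), final 3.9-250.0 µg/mL. Incubated 48 h at 30 °C in a moist, dark chamber, read at OD 405. % inhibition computed from growth and sterility control wells, run in triplicate. MIC80/MIC50 taken from four-parameter logistic concentration-response curves; amphotericin B as positive control.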

[15] = Antifungal activity against Cryptococcus neoformans ATCC 32264 incubated for 48 hrs under dark condition by broth microdilution assay; format: functional; how it was run: as §3
[16] = test system: NCI-H226; experiment: Selectivity index, ratio of IC50 for human CCD-19Lu cells to IC50 for human NCI-H226 cells; format: functional
How it was run: (§4)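 Selectivity index equals IC50 in non-tumour CCD 19-Lu lung fibroblasts divided by IC50 in the tumour line. Both IC50s come from the 24 h MTT assay (read at 540 nm) over 1.0-1,000 µg/mL.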

[17] = Selectivity index, ratio of IC50 for human CCD-19Lu cells to IC50 for human TOV21G cells; format: functional; how it was run: as §4
[18] = Antiproliferative activity against human NCI-H226 cells harboring TP53 mutant after 24 hrs by MTT assay; format: functional, cell-based; settings: NCI-H226, 24 h; how it was run: as §1
[19] = Antiproliferative activity against human CCD-19Lu cells after 24 hrs by MTT assay; format: cell-based; how it was run: as §1
[20] = Selectivity index, ratio of IC50 for human CCD-19Lu cells to IC50 for human Hep2C cells; format: functional; how it was run: as §4
[21] = Antiproliferative activity against human TOV21G harboring wild type TP53 cells after 24 hrs by MTT assay; format: functional, cell-based; how it was run: as §1

| SMILES | IC50 [1] | SC50 [2] | SC50 [3] | inhibition of growth at 3.9 µg/mL [4] | inhibition of growth at 125 µg/mL [5] | inhibition of growth at 7.81 µg/mL [6] | inhibition of growth at 31.25 µg/mL [7] | Activity [8] | inhibition of growth at 15.62 µg/mL [9] | Activity [10] | inhibition of growth at 62.5 µg/mL [11] | inhibition of growth at 250 µg/mL [12] | MIC50 [14] | MIC80 [14] | MIC50 [15] | MIC80 [15] | Ratio IC50 [16] | IC50 [18] | IC50 [19] | Ratio IC50 [20] | also measured |
| --- | --- | --- | --- | --- | --- | --- | --- | --- | --- | --- | --- | --- | --- | --- | --- | --- | --- | --- | --- | --- | --- |
| Cc1ccc(-c2cc(-c3ccccc3)c3cc(Br)ccc3n2)cc1 | 175 µM | 197 µM | 104 µM | 0% | 11.1% | 0% | 2.64% | Active | 3.04% | 45 to 55% | 5.87% | 31.5% | > 250 µg/mL | > 250 µg/mL | 15.6 µg/mL (≈ 41.7 µM) | > 250 µg/mL |  |  |  |  | Ratio [13]: 2 |
| COc1ccc2nc(-c3ccccc3)cc(-c3ccccc3)c2c1 | 496 µM | 168 µM | > 250 µM | 0% | 20.9% | 0% | 8.43% |  | 4% | 45 to 55% | 12.2% | 57.2% | 250 µg/mL (≈ 803 µM) | > 250 µg/mL | 250 µg/mL (≈ 803 µM) | 250 µg/mL (≈ 803 µM) | 16 | 57 µM | 925 µM | 1 | Ratio IC50 [17]: 8; IC50 [21]: 110 µM |
| Clc1ccc(-c2cc(-c3ccccc3)c3cc(Br)ccc3n2)cc1 | 269 µM | 180 µM | > 250 µM | 0% | 24.7% | 0% | 6.78% |  | 6.88% | 45 to 55% | 9.38% | 50.5% | 250 µg/mL (≈ 633 µM) | > 250 µg/mL | 250 µg/mL (≈ 633 µM) | > 250 µg/mL | 356 | 1.58 µM | 528 µM | 1 |  |
| Oc1cccc(-c2cc(-c3ccccc3)c3cc(Br)ccc3n2)c1 |  | > 250 µM | 121 µM |  | 20.2% | 3.15% | 7.61% | Active | 4.08% |  | 11.2% | 40.9% | > 250 µg/mL | > 250 µg/mL | > 250 µg/mL | > 250 µg/mL |  |  |  |  | Ratio [13]: 2 |
| Fc1ccc(-c2cc(-c3ccccc3)c3cc(Br)ccc3n2)cc1 | 5 µM |  |  | 0.19% | 6.09% | 1.37% | 4.35% | Active | 4.24% |  | 4.13% | 17.2% | > 250 µg/mL | > 250 µg/mL | 15.6 µg/mL (≈ 41.2 µM) | > 250 µg/mL |  |  |  |  | IC50 [21]: 570 µM |
| Oc1ccc(-c2cc(-c3ccccc3)c3cc(Br)ccc3n2)cc1 | 105 µM |  |  | 2.41% | 21.2% | 3.56% | 6.17% | Active | 4.5% |  | 9.63% | 45.8% | 62.5 µg/mL (≈ 166 µM) | 125 µg/mL (≈ 332 µM) | 62.5 µg/mL (≈ 166 µM) | 250 µg/mL (≈ 664 µM) | 13 | 8 µM | 104 µM | 0 |  |
| COc1cc(-c2cc(-c3ccccc3)c3cc(Br)ccc3n2)cc(OC)c1OC |  | 428 µM | > 250 µM | 0% | 52.9% | 2.99% | 12.9% |  | 7.32% |  | 20.8% | 82.7% | 125 µg/mL (≈ 278 µM) | 250 µg/mL (≈ 555 µM) | 62.5 µg/mL (≈ 139 µM) | 250 µg/mL (≈ 555 µM) | 1 | 61 µM | 104 µM |  | Ratio IC50 [17]: 0; IC50 [21]: 493 µM |
| Brc1ccc2nc(-c3ccco3)cc(-c3ccccc3)c2c1 | 102 µM | 82.7 µM | > 250 µM | 1.75% | 43.2% | 4.37% | 13.1% |  | 8.68% | 45 to 55% | 21.5% | 83.3% | 62.5 µg/mL (≈ 178 µM) | 125 µg/mL (≈ 357 µM) | 62.5 µg/mL (≈ 178 µM) | 250 µg/mL (≈ 714 µM) | 21 | 30 µM | 631 µM | 6 | Ratio IC50 [17]: 0; Activity [15]: Dose-dependent effect; IC50 [21]: 877 µM |
